Where two headings read alike, the source gives them in different places. Peptide text beside a SMILES is read from it. * marks the point of attachment. Dansyl = CN(C)c1cccc2c(S(=O)(=O)*)cccc12
What was measured:
Tiam2 PDZ domain = target: T1, Tiam2 PDZ domain (Mus musculus, UniProt Q6ZPF3); assay: Equilibrium fluorescence anisotropy binding of dansylated peptides
T1 sequence (Q6ZPF3 908-997 limits assumed): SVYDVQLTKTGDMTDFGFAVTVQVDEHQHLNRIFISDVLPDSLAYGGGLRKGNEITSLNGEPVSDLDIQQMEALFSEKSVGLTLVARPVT
Procedure, shortened: (§1)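 Purified PDZ domains were titrated from a 1.5 mM stock into 1 μM N-terminally dansylated peptide at 25 °C in a stirred cuvette. Proteins were expressed in E. coli BL21(DE3), purified by Ni-chelate and size-exclusion chromatography, and His6-tag cleaved by TEV; Tiam2 is mouse residues 809–994; mutants made by site-directed mutagenesis. Anisotropy ex 340/em 550 nm, buffer-blank corrected. Kd from hyperbolic fit, mean of ≥3 independent runs; ΔG = RT ln Kd (298.15 K).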

[1] = target: Tiam1 PDZ domain (wild-type) (Homo sapiens, UniProt Q13009); assay: as above
Chain of Tiam1 PDZ domain (wild-type) (Q13009 841-930 limits assumed): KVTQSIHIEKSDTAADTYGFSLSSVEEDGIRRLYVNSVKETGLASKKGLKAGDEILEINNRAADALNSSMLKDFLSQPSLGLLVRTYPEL
Procedure, shortened: as §1

Tiam1 PDZ L911M/K912E [2] = target: Tiam1 PDZ L911M/K912E (Mus musculus, UniProt Q60610, L911M/K912E, species not given); assay: Fluorescence anisotropy binding and double-mutant cycle, Tiam1 PDZ mutant; settings: Tiam1 PDZ L911M/K912E; for Kd: fluorescence anisotropy, 25 °C
Chain of Tiam1 PDZ L911M/K912E (Mus musculus, UniProt Q60610, L911M/K912E, species not given) (Q60610 2-1591 L911M/K912E): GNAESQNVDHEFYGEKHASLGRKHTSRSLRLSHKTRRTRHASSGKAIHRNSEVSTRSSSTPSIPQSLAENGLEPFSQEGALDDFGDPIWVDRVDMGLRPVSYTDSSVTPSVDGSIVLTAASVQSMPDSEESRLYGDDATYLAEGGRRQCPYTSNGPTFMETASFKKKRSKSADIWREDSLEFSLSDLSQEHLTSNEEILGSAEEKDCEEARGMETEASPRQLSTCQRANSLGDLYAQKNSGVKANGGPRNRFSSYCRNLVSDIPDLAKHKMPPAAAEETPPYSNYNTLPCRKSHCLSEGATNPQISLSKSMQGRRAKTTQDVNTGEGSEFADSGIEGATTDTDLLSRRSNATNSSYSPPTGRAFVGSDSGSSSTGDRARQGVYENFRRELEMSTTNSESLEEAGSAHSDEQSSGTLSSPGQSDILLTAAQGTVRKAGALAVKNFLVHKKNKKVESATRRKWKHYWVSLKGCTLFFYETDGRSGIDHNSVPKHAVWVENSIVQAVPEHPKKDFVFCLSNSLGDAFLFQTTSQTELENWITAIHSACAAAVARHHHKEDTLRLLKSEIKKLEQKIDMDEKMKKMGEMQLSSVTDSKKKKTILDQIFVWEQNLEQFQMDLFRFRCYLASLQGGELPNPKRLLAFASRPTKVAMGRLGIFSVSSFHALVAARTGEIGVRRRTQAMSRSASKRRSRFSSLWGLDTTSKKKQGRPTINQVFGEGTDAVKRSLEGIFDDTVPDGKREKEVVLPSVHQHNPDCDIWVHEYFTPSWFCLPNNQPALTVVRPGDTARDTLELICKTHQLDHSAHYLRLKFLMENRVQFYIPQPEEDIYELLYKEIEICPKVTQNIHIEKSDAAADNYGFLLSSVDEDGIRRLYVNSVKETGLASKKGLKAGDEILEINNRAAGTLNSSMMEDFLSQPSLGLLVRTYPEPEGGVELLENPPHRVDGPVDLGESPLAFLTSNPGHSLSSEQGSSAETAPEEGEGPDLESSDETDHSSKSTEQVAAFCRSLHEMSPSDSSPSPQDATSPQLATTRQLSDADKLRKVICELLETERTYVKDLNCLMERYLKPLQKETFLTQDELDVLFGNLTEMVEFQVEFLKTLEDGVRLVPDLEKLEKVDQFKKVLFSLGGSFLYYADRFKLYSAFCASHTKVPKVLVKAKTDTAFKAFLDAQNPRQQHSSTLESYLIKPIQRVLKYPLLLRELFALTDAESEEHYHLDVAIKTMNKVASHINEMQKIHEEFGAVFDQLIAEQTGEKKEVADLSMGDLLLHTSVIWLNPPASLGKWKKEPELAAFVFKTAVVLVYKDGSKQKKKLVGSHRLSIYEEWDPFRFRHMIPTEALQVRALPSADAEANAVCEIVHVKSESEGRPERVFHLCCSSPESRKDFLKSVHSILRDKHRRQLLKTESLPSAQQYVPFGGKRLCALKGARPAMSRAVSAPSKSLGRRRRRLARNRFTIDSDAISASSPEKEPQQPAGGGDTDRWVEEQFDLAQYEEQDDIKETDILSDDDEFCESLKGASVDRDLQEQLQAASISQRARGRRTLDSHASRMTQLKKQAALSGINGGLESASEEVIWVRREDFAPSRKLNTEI
Procedure, shortened: (§2)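 Wild-type, single- and double-mutant Tiam1 PDZ (E. coli-expressed, tag-cleaved) were each titrated into 1 μM dansylated peptide at 25 °C. Anisotropy read at ex 340/em 550 nm; Kd from hyperbolic fit, ≥3 independent runs. ΔG = RT ln Kd at 298.15 K. Coupling energy ΔΔΔGint = (ΔGWT − ΔGM1) − (ΔGM2 − ΔGDM), with errors propagated by standard methods.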

Tiam1 PDZ L911M/K912E [3] = assay: as above; settings: for ΔΔGb: ΔGb(mutant) − ΔGb(wild-type), L911M/K912E
Procedure, shortened: as §2

Tiam1 PDZ L911M = Tiam1 PDZ L911M (Homo sapiens, UniProt Q13009, L911M); assay: Fluorescence anisotropy binding, Tiam1 PDZ mutant
Chain of Tiam1 PDZ L911M (Q13009 841-930 L911M limits assumed): as the sequence (Q13009 841-930 limits assumed) above, with L71M counted along it
Procedure, shortened: as §1

Tiam1 PDZ K912E = Tiam1 PDZ K912E (Homo sapiens, UniProt Q13009, K912E); assay: Fluorescence anisotropy binding, Tiam1 PDZ mutant
Chain of Tiam1 PDZ K912E (Q13009 841-930 K912E limits assumed): as the sequence (Q13009 841-930 limits assumed) above, with K72E counted along it
Procedure, shortened: as §1

Tiam1 PDZ L915F/L920V [4] = target: Tiam1 PDZ L915F/L920V (Mus musculus, UniProt Q60610, L915F/L920V, species not given); assay: Fluorescence anisotropy binding and double-mutant cycle, Tiam1 PDZ mutant; settings: Tiam1 PDZ L915F/L920V; for Kd: fluorescence anisotropy, 25 °C
Chain of Tiam1 PDZ L915F/L920V (Mus musculus, UniProt Q60610, L915F/L920V, species not given) (Q60610 2-1591 L915F/L920V): as the sequence (Q60610 2-1591 L911M/K912E) above, with M910L, E911K, L914F, L919V counted along it
Procedure, shortened: as §2

Tiam1 PDZ L915F/L920V [5] = assay: as above; settings: for ΔΔGb: ΔGb(mutant) − ΔGb(wild-type), L915F/L920V
Procedure, shortened: as §2

Tiam1 PDZ L915F = Tiam1 PDZ L915F (Homo sapiens, UniProt Q13009, L915F); assay: Fluorescence anisotropy binding, Tiam1 PDZ mutant
Chain of Tiam1 PDZ L915F (Q13009 841-930 L915F limits assumed): as the sequence (Q13009 841-930 limits assumed) above, with L75F counted along it
Procedure, shortened: as §1

Tiam1 PDZ L920V = Tiam1 PDZ L920V (Homo sapiens, UniProt Q13009, L920V); assay: Fluorescence anisotropy binding, Tiam1 PDZ mutant
Chain of Tiam1 PDZ L920V (Q13009 841-930 L920V limits assumed): as the sequence (Q13009 841-930 limits assumed) above, with L80V counted along it
Procedure, shortened: as §1

[6] = target: Tiam1 PDZ QM (L911M/K912E/L915F/L920V) (Homo sapiens, UniProt Q13009, K912E/L911M/L915F/L920V); assay: Fluorescence anisotropy binding, Tiam1 PDZ quadruple mutant; settings: for ΔGb: Tiam1 PDZ QM
Chain of Tiam1 PDZ QM (L911M/K912E/L915F/L920V) (Homo sapiens, UniProt Q13009, K912E/L911M/L915F/L920V) (Q13009 841-930 L911M/K912E/L915F/L920V limits assumed): as the sequence (Q13009 841-930 limits assumed) above, with L71M, K72E, L75F, L80V counted along it
Procedure, shortened: as §1

[7] = system: Tiam1 PDZ QM (L911M/K912E/L915F/L920V); assay: as above; settings: for ΔΔGb: ΔGb(mutant) − ΔGb(wild-type), QM
Procedure, shortened: as §1

Structure (SMILES)	Kd (Tiam2 PDZ domain) [µM]	Kd [1] [µM]	ΔGb (Tiam1 PDZ L911M/K912E [2]) [kcal/mol]	Kd (Tiam1 PDZ L911M/K912E [2]) [µM]	ΔΔGb (Tiam1 PDZ L911M/K912E [3]) [kcal/mol]	ΔGb (Tiam1 PDZ L915F/L920V [4]) [kcal/mol]	Kd (Tiam1 PDZ L915F/L920V [4]) [µM]	ΔΔGb (Tiam1 PDZ L915F/L920V [5]) [kcal/mol]	Kd [6] [µM]	ΔGb [6] [kcal/mol]	ΔΔGb [7] [kcal/mol]	other results
C[C@H](NC(=O)[C@H](CCCNC(=N)N)NC(=O)[C@H](Cc1ccc(O)cc1)NC(=O)[C@H](CCCNC(=N)N)NC(=O)[C@H](Cc1ccc(O)cc1)NC(=O)[C@H](C)NC(=O)[C@H](C)NC(=O)[C@H](Cc1ccc(O)cc1)NS(=O)(=O)c1cccc2c(N(C)C)cccc12)C(=O)O [Tiam1 peptide 1 (Group I)] (Dansyl-YAAYRYRA-OH)	22.5 ± 1.1	> 250										
C[C@H](NC(=O)[C@H](Cc1ccc(O)cc1)NC(=O)[C@H](Cc1ccc(O)cc1)NC(=O)[C@H](CCC(=O)O)NC(=O)[C@H](CCCCN)NC(=O)[C@H](CCCNC(=N)N)NC(=O)[C@H](CO)NC(=O)[C@H](CO)NS(=O)(=O)c1cccc2c(N(C)C)cccc12)C(=O)O [Model, reference compound] (Dansyl-SSRKEYYA-OH)	24.1 ± 7.1											
CC(C)[C@H](NC(=O)[C@H](Cc1ccc(O)cc1)NC(=O)[C@H](Cc1ccc(O)cc1)NC(=O)[C@H](CCC(=O)O)NC(=O)[C@H](CCCCN)NC(=O)[C@H](CC(=O)O)NC(=O)[C@H](CCCCN)NC(=O)[C@H](CC(N)=O)NS(=O)(=O)c1cccc2c(N(C)C)cccc12)C(=O)O [Neurexin1] (Dansyl-NKDKEYYV-OH)	5 ± 0.2		-4.90 ± 0.30	270 ± 150	-1.30 ± 0.30	-5.15 ± 0.07	166 ± 12	-1.58 ± 0.10	46 ± 2	-5.91 ± 0.04	-2.30 ± 0.10	Kd (Tiam1 PDZ L911M; Tiam1 PDZ L911M, fluorescence anisotropy, 25 °C): bound very weakly; Kd (Tiam1 PDZ K912E; Tiam1 PDZ K912E, fluorescence anisotropy, 25 °C): bound very weakly; Kd (Tiam1 PDZ L915F; Tiam1 PDZ L915F, fluorescence anisotropy, 25 °C): too weak to allow for reliable measurement; Kd (Tiam1 PDZ L920V; Tiam1 PDZ L920V, fluorescence anisotropy, 25 °C): too weak to allow for reliable measurement; fold higher Kd than Tiam2 PDZ domain ([7]; QM vs Tiam2 PDZ): 9 fold
C[C@H](NC(=O)[C@H](C)NC(=O)[C@H](Cc1ccc(O)cc1)NS(=O)(=O)c1cccc2c(N(C)C)cccc12)C(=O)NCC(=O)N[C@@H](CCCNC(=N)N)C(=O)N[C@@H](CCCCN)C(=O)N[C@@H](Cc1c[nH]cn1)C(=O)N[C@@H](Cc1ccccc1)C(=O)O [Tiam2 peptide 2 (Group II)] (Dansyl-YAAGRKHF-OH)	9.9 ± 2.2	> 250										
C[C@H](NC(=O)[C@H](Cc1c[nH]c2ccccc12)NC(=O)[C@H](Cc1ccc(O)cc1)NC(=O)[C@H](CCCCN)NC(=O)[C@H](CCC(=O)O)NC(=O)[C@H](C)NC(=O)[C@H](C)NC(=O)[C@H](Cc1ccc(O)cc1)NS(=O)(=O)c1cccc2c(N(C)C)cccc12)C(=O)O [Tiam1 peptide 2 (Group I)] (Dansyl-YAAEKYWA-OH)	10.9 ± 0.4	90.3 ± 8.3										
C[C@H](NC(=O)[C@H](Cc1ccc(O)cc1)NC(=O)[C@H](Cc1ccccc1)NC(=O)[C@H](CCC(=O)O)NC(=O)[C@H](CCC(=O)O)NC(=O)[C@H](CCC(N)=O)NC(=O)[C@H](CCCCN)NC(=O)[C@@H](NS(=O)(=O)c1cccc2c(N(C)C)cccc12)[C@@H](C)O)C(=O)O [Syndecan1] (Dansyl-TKQEEFYA-OH)	200 ± 20		-5.00 ± 0.10	211 ± 36	1.20 ± 0.10	-4.91 ± 0.08	250 ± 20	1.32 ± 0.09	122 ± 8	-5.33 ± 0.04	0.89 ± 0.04	ΔΔΔGint (pair-wise coupling free energy) (Tiam1 PDZ L911M/K912E [3]; double-mutant cycle L911/K912 (S-2 pocket)): 0.07 ± 0.13 kcal/mol; Σ singles (Tiam1 PDZ L911M/K912E [3]; sum of ΔΔGb of single mutants L911M and K912E): 1.13 ± 0.09 kcal/mol; Kd (Tiam1 PDZ L911M): 34.7 ± 0.7 µM; ΔGb (Tiam1 PDZ L911M; Tiam1 PDZ L911M): -6.08 ± 0.01 kcal/mol; ΔΔGb (Tiam1 PDZ L911M; ΔGb(mutant) − ΔGb(wild-type), L911M): 0.15 ± 0.02 kcal/mol; Kd (Tiam1 PDZ K912E): 140 ± 20 µM; ΔGb (Tiam1 PDZ K912E; Tiam1 PDZ K912E): -5.25 ± 0.08 kcal/mol; ΔΔGb (Tiam1 PDZ K912E; ΔGb(mutant) − ΔGb(wild-type), K912E): 0.98 ± 0.09 kcal/mol; ΔΔΔGint (pair-wise coupling free energy) (Tiam1 PDZ L915F/L920V [5]; double-mutant cycle L915/L920 (S0 pocket)): 0.36 ± 0.13 kcal/mol; Σ singles (Tiam1 PDZ L915F/L920V [5]; sum of ΔΔGb of single mutants L915F and L920V): 0.96 ± 0.07 kcal/mol; Kd (Tiam1 PDZ L915F): 81 ± 7 µM; ΔGb (Tiam1 PDZ L915F; Tiam1 PDZ L915F): -5.58 ± 0.05 kcal/mol; ΔΔGb (Tiam1 PDZ L915F; ΔGb(mutant) − ΔGb(wild-type), L915F): 0.65 ± 0.06 kcal/mol; Kd (Tiam1 PDZ L920V): 46 ± 3 µM; ΔGb (Tiam1 PDZ L920V; Tiam1 PDZ L920V): -5.92 ± 0.03 kcal/mol; ΔΔGb (Tiam1 PDZ L920V; ΔGb(mutant) − ΔGb(wild-type), L920V): 0.31 ± 0.04 kcal/mol; fold lower Kd than Tiam2 PDZ domain ([7]; QM vs Tiam2 PDZ): 1.6 fold
